Screening data (PubChem BioAssay)
CCR6 antagonist = CCR6 receptor antagonists, primary screen, cell-based, CHO-K1, luminescence, beta-arrestin, uHTS | inhibition, % at 20 µM | C-C chemokine receptor type 6 (Homo sapiens), P51684 | 340,000 tested, 0.49% active | CHO-K1 CCR6 PathHunter beta-arrestin, CCL20-stimulated;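 active means compounds whose inhibition of the agonist-driven luminescence signal at 20 µM reaches about 50%, limit read from the data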;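 further: cells stimulated with CCL20 at 14 nM final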
CXCR6 inh = CXCR6 receptor inhibitors, primary screen, cell-based, beta-arrestin, luminescence, CHO-K1 PathHunter, 1536-well; C-X-C chemokine receptor type 6 (Homo sapiens), O00574; inhibition, % at 20 µM; 360,000 tested, 0.36% active; in the data active means inhibition above about 34%, passing the limit was not always enough;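 further: antagonist mode with CXCL16 agonist at 10 nM final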
Target sequence (O00574 whole entry, looked up): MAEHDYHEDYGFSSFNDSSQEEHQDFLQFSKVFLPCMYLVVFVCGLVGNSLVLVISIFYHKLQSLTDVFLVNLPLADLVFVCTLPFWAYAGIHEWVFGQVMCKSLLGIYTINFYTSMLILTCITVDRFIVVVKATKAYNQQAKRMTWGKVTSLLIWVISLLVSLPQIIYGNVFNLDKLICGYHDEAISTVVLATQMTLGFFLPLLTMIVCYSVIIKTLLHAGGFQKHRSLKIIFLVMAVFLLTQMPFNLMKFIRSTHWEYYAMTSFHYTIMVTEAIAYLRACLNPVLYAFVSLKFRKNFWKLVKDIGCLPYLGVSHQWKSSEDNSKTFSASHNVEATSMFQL
APJ antag = antagonists of human apelin receptor APJ, primary screen, CHO-K1 cells, beta-arrestin complementation, luminescence; AID 2521, 2010; 330,000 tested, 0.32% active; inhibition, % at 20 µM; P35414;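 active means inhibition above about 40% at 20 µM, limit read from the data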;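 further: cells challenged with 10 nM apelin-13 agonist together with compound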
EBI2 block = EBI2 receptor antagonists, beta-arrestin recruitment, primary screen, cell-based, luminescence, 7a,25-OHC stimulation, uHTS. 7a,25-OHC stimulated. inhibition, % at 5 µM. 360,000 tested, 0.81% active. AID 651636, 2012; in the data active means inhibition above about 38%;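 further: enzyme fragment complementation signal reports receptor beta-arrestin coupling in cells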
APJ agonist = agonists of human apelin receptor APJ, primary screen, CHO-K1 cells, PathHunter beta-arrestin, luminescence. P35414. 0% DMSO wells, 100% apelin. activation, % at 20 µM. 330,000 tested, 0.11% active. AID 2520, 2010;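 active means activation more than six SD over the plate average, tested at 20 µM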
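Test system: CHO-K1 APJ beta-arrestin complementation cell line | Compound: Single test compound dose, 20 µM final, 1% DMSO | Incubation: Compound 90 min 25 °C, reagent 1 h | Measured by: beta-gal luminescence | Read-out basis: APJ–arrestin association signal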
FXN GAA850 act = FXN promoter activators, primary screen, cell-based, luciferase luminescence, HEK293 lucGAA850; 360,000 tested, 0.56% active; activation, % at 6 µM; HEK293 lucGAA850 FXN promoter luciferase reporter, 24 h; percent of 10 µM SAHA response;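 active means activation above the average of all compounds screened plus 3 SD, cutoff fixed separately per campaign, cut at about 7.5% in these data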
GAA30 FXN cntr = GAA30 FXN promoter activators, confirmation, counter-screen for GAA850 frataxin promoter activator project, cell-based, luminescence, HEK293, lucGAA30, triplicate; shares compounds with FXN GAA850 act; HEK293 lucGAA30 FXN promoter luciferase, 24 h; DMSO = 0%, 5 µM ipriflavone = 100%; activation, % at 6 µM; 1,900 tested, 66% active;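 active means mean activation above the mean of solvent-only control wells plus 3 SD, cut at about 22% in these data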;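 further: counterscreen of GAA850 promoter hits where activity marks nonselective or luminescence artifacts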
FXN GAA850 conf = FXN GAA850 promoter activators in reporter cells, confirmation, cell-based, luminescence, HEK293 lucGAA850, triplicate | HEK293 lucGAA850 FXN promoter luciferase reporter, 24 h; 100% = activation by SAHA | AID 588351, 2011 | 1,900 tested, 86% active | activation, % at 6 µM | shares compounds with FXN GAA850 act;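 active means mean activation above a set limit taken from the primary screen, cut at about 8% in these data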
Each line names hits and unclear results; the compound was inactive in the other large screens (follow-up assays come after a bar, where shown); ! = not confirmed by another sample. Compounds with a hit are over-represented: about 2% of the library has one in this group of screens.

COc1ccc2[nH]c(=O)c(C(c3nnnn3C3CCCCC3)N3CCN(C)CC3)cc2c1 (centres undefined)	none
O=C(NCc1ccco1)c1ccc(Cn2c(=O)c3ccccc3n(Cc3ccc(Cl)cc3)c2=O)cc1	FXN GAA850 act 14 | GAA30 FXN cntr 22 | FXN GAA850 conf 14
COc1cc(OC)c(OC)cc1CCC(C)NCCC(c1ccccc1)c1ccccc1 (centres undefined)	FXN GAA850 act 13 | GAA30 FXN cntr inactive | FXN GAA850 conf 9.4
NC(=O)NC(CC(=O)OCC(=O)Nc1nnc(-c2ccccc2)o1)c1ccc(Cl)cc1 (centres undefined)	none (no result: CCR6 antagonist, APJ antag, APJ agonist)
CCCCn1nnc(NC(=O)c2cc3ccccc3o2)n1	FXN GAA850 act 8.4 | GAA30 FXN cntr 82 | FXN GAA850 conf 26
O=C1C2C3C=CC(C4CC34)C2C(=O)N1/N=C/c1ccc(-c2ccc([N+](=O)[O-])cc2)o1 (centres undefined)	none
Cc1cccc(NC(=O)CN2C(=O)NC3(CCCC3)C2=O)n1	none
COc1ccccc1-c1nc(-c2ccc(C)nc2OC)no1	FXN GAA850 act 8.8 | GAA30 FXN cntr 121.0 | FXN GAA850 conf 40.2
CCOC(=O)c1ccc(NC(=O)[C@@H]2CCC(=O)N2C2OC(=O)c3c2ccc(OC)c3OC)cc1 (some centres undefined)	none (no result: CCR6 antagonist, APJ antag, APJ agonist)
Cc1cc2c([nH]c3ccccc32)c2c1OC(C)(C)C=C2	FXN GAA850 act 8.2 | GAA30 FXN cntr 124 | FXN GAA850 conf 46
O=C(NC1CCCCC1)C(C1CC1)n1c(=O)c(-c2cc3ccccc3[nH]2)nc2ccccc21 (centres undefined)	none (no result: CCR6 antagonist, CXCR6 inh, APJ antag, APJ agonist, FXN GAA850 act)
COc1ccc([C@H]2CC(=O)C=C(c3cccc(C(F)(F)F)c3)C2)cc1	none
O=C(N/N=C/c1ccccn1)c1cc(C2CC2)[nH]n1	FXN GAA850 act 7.6 | GAA30 FXN cntr 106 | FXN GAA850 conf 38
O=C1/C(=C\c2ccc(O)c(O)c2)N=C2CCCCCN12	FXN GAA850 act 9.8 | GAA30 FXN cntr 74.0 | FXN GAA850 conf 18.8
Cn1c2nc3ccccc3c-2nc2ccccc21	FXN GAA850 act 11 (no result: CCR6 antagonist, APJ antag, APJ agonist) | GAA30 FXN cntr 115 | FXN GAA850 conf 35
Cc1ccc(-n2c(C)c(C)c3c(NCCO)ncnc32)cc1	FXN GAA850 act 7.9 | GAA30 FXN cntr 89 | FXN GAA850 conf 31
Cc1ccc(O)c(N/C=C/C(=O)c2ccc(F)cc2)c1	FXN GAA850 act 11 | GAA30 FXN cntr inactive | FXN GAA850 conf 25
COc1ccc(NC(=O)CN(C)C(=O)C2CCCO2)cc1 (centres undefined)	none
COc1ccc(/C=N/NC(=O)CNC(=O)c2ccncc2)cc1	none
C=CCn1c(N)c(C(=O)NCCC2=CCCCC2)sc1=S	FXN GAA850 act 7.6 | GAA30 FXN cntr 92 | FXN GAA850 conf 35
CCOC(=O)CN(C(=O)CSc1nnc(CNc2ccc(F)cc2)n1C)c1ccccc1	none
CCN1C(=O)[C@H]2[C@@H](c3ccc(OC)cc3)N[C@]3(CCCN(Cc4ccc(F)cc4)C3=O)[C@H]2C1=O	none (no result: CCR6 antagonist, APJ antag, APJ agonist)
COc1ccc(NC(=O)c2sc(=O)n(Cc3ccccc3C#N)c2C)cc1OC	none (no result: CCR6 antagonist, APJ antag, APJ agonist)
Cc1[nH]c2ccccc2c1SCC(=O)N1CCCc2ccccc21	FXN GAA850 act 19.7 | GAA30 FXN cntr inactive | FXN GAA850 conf 10.3
C[C@H]1CN([C@@H](C)CO)C(=O)c2c(c3ccccc3n2C)-c2ccccc2CO[C@H]1CN(C)Cc1cccc(F)c1	FXN GAA850 act 11.9 (no result: CCR6 antagonist, APJ antag, APJ agonist) | GAA30 FXN cntr 23.3 | FXN GAA850 conf 9.9
COc1ccc(CCN(C)C(=O)CCc2nnc(-c3ccccc3)o2)cc1OC	FXN GAA850 act 9.3 | GAA30 FXN cntr 110.4 | FXN GAA850 conf 30.6
